The results in this text go back to ChEMBL document CHEMBL4813970, “Design, synthesis and evaluation of novel dimethylamino chalcone-O-alkylamines derivatives as potential multifunctional agents against Alzheimer's disease” (Eur J Med Chem, 2021).

Structures are written as SMILES. Bounds are passed on as bounds.

The target in assay [1] is Acetylcholinesterase (Electrophorus electricus, UniProt O42275). As to the kind of experiment: Inhibition of electric eel AChE using acetylthiocholine iodide as substrate by Ellman's method. On the technique in general: DTNB colorimetry detects thiols as they appear.
Sequence of Acetylcholinesterase (Electrophorus electricus, UniProt O42275) (O42275 whole entry): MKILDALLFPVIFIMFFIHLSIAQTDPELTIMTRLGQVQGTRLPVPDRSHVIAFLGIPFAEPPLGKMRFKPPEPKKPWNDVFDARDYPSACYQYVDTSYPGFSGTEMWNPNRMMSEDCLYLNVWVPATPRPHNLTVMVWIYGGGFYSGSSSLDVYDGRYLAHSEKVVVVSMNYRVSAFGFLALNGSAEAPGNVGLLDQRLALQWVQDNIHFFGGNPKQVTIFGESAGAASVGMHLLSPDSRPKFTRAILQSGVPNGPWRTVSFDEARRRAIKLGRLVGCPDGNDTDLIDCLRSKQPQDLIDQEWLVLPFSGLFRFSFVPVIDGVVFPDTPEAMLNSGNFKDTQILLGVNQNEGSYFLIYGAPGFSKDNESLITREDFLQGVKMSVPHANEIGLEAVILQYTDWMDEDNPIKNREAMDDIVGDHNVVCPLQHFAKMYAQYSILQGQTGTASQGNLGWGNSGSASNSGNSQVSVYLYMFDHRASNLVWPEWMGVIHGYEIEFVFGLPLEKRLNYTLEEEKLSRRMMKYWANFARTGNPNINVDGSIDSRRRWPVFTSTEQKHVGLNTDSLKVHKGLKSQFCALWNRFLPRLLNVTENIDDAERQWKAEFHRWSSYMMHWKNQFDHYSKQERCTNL
Assay [2] concerns the target T1, Acetylcholinesterase (Rattus norvegicus, UniProt P37136).
T1 sequence (P37136 whole entry): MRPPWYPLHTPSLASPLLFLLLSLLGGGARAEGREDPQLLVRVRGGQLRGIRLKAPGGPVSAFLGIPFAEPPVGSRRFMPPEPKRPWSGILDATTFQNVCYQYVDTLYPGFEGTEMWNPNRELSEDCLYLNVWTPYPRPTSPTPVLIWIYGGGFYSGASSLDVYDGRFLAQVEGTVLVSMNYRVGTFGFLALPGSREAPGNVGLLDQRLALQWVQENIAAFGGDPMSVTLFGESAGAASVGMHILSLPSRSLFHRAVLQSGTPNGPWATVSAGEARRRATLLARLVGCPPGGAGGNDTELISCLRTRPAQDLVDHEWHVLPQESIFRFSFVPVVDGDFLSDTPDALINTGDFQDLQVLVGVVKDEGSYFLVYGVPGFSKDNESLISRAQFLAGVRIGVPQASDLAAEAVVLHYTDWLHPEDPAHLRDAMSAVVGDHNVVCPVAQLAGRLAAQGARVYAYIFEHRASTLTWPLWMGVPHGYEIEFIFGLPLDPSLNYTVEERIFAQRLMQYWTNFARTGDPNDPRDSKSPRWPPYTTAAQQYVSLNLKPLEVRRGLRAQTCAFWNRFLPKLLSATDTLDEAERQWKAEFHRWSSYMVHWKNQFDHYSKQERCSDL
As to the kind of experiment: Inhibition of rat cortex homogenate acetylcholinesterase by Ellman's method.

For a further assay, the species on record is Homo sapiens. As to the kind of experiment: Selectivity index, ratio of IC50 for recombinant human MAO-A to IC50 for recombinant human MAO-B. In a few lines:
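Selectivity index taken as IC50(hMAO-A)/IC50(hMAO-B). IC50 values are mean ± SEM from three experiments.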

Assay [3] deals with Amyloid-beta precursor protein (Homo sapiens, UniProt P05067). As to the kind of experiment: Inhibition of self-induced amyloid beta (1 to 42) (unknown origin) aggregation at 25 uM by T-fluorescence assay relative to control. In outline: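 Self-induced Aβ1-42 aggregation measured by ThT fluorescence, excitation 446 nm and emission 490 nm. Compound and Aβ1-42 each at 25 μM. Run in triplicate. Values are mean of three independent experiments.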
Sequence of Amyloid-beta precursor protein (P05067 whole entry): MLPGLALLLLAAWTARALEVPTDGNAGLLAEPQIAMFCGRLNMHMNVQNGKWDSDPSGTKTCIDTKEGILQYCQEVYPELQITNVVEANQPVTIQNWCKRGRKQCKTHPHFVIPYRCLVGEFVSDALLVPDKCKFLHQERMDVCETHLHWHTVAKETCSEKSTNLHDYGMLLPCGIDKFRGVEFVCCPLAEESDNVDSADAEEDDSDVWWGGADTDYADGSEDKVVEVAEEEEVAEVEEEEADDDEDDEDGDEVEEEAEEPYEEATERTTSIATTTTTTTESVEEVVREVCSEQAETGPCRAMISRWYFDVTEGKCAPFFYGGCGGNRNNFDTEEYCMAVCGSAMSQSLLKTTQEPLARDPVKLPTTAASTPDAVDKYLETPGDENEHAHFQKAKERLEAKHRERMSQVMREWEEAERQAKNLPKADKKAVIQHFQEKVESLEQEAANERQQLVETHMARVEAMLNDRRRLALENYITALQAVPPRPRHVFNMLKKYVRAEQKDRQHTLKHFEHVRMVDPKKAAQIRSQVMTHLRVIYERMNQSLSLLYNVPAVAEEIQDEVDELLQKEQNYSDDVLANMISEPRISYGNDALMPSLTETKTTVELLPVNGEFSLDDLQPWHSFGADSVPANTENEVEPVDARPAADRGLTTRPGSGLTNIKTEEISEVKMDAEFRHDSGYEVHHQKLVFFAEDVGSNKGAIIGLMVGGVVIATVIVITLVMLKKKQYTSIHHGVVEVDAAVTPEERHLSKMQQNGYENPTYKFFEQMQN

Assay [4] has as its target T2, Amine oxidase [flavin-containing] B (Homo sapiens, UniProt P27338).
T2 sequence (P27338 whole entry): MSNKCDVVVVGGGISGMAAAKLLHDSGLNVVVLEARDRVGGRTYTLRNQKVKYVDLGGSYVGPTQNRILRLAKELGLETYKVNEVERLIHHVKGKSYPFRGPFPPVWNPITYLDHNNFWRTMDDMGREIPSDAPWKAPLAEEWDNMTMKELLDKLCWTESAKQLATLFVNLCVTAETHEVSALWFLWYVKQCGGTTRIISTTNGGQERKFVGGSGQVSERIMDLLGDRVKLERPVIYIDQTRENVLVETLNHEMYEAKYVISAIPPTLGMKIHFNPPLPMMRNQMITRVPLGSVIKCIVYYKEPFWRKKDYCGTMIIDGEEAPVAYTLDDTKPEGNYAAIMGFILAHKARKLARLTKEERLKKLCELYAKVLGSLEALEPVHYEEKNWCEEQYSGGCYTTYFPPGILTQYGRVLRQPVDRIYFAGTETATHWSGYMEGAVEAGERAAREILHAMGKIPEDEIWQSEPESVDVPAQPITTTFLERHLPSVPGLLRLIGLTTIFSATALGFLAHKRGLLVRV
As to the kind of experiment: Inhibition of human recombinant MAO-B by multimode plate reader assay.

A short description of assay [5]: Antioxidant activity of compound assessed as trolox equivalent antioxidant capacity by ORAC-FL assay. It counts as functional.
A further assay deals with Butyrylcholinesterase (Rattus norvegicus, UniProt Q9JKC1). Put plainly: Inhibition of rat serum BuChE by Ellman's method.
Sequence of Butyrylcholinesterase (Q9JKC1 whole entry): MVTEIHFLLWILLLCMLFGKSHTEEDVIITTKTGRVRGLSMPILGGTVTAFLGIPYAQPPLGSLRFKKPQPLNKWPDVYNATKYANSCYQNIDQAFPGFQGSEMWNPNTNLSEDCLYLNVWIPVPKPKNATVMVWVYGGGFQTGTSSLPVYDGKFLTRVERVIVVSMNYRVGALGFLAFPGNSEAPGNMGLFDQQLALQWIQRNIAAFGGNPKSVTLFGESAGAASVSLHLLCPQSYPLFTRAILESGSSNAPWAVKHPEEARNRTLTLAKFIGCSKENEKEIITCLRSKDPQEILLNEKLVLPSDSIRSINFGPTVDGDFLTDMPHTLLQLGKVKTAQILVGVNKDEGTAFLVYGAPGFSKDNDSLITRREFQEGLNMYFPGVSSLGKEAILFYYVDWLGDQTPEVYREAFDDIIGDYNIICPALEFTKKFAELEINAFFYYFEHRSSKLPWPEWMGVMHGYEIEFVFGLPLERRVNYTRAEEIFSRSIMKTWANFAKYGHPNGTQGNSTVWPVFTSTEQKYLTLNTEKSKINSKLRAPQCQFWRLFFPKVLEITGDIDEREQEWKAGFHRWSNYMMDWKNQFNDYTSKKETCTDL
The target in assay [6] is T3, Amine oxidase [flavin-containing] A (Homo sapiens, UniProt P21397).
T3 sequence (P21397 whole entry): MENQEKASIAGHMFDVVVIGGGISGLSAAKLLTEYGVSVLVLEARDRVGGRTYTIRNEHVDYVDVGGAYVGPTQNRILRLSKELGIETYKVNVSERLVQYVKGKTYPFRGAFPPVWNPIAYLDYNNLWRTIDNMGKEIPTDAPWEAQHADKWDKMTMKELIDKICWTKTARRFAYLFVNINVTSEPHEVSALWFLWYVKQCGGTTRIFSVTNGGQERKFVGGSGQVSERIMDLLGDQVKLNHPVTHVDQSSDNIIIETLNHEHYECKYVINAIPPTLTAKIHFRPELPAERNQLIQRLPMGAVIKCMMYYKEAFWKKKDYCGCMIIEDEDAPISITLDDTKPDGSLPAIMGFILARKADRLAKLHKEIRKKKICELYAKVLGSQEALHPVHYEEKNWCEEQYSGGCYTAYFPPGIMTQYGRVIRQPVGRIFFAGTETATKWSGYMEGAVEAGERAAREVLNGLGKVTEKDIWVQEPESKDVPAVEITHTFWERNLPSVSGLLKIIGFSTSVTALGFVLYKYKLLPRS
As to the kind of experiment: Inhibition of human recombinant MAO-A by multimode plate reader assay.

In general, IC50 refers to the midpoint of a concentration-inhibition curve. The inhibition is how much of the control response was suppressed. Read a low inhibition as little suppression. `COc1ccc(C(=O)/C=C/c2ccc(N(C)C)cc2)c(O)c1`: the half-inhibitory concentration (IC50) at Acetylcholinesterase [1] was over 500 µM; on Acetylcholinesterase [2], over 500 µM; in assay [4], 0.21 µM; against Butyrylcholinesterase it was over 500 µM; in assay [6] it was 7.62 µM. In addition, in the assay listed under Homo sapiens, the Selectivity Index turned out to be 36.3. This compound also gave an inhibition in assay [3] of 59.7%. Moreover, the Activity in assay [5] turned out to be 1.2.
For `CN(C)c1ccc(/C=C/C(=O)c2ccc(N(C)C)cc2O)cc1`, the IC50 against Acetylcholinesterase [1] was over 500 µM; on Acetylcholinesterase [2], over 500 µM; in assay [4], 12.1 µM; against Butyrylcholinesterase it was over 500 µM; in assay [6], 47.9 µM. In the assay filed under Homo sapiens, the Selectivity Index worked out at 4. For the same compound, the inhibition in assay [3] amounted to 64.3%. Moreover, in assay [5], the Activity turned out to be 1.7.
As for `CCN(CCCCOc1ccc(/C=C/C(=O)c2ccc(N(C)C)cc2O)cc1)Cc1ccccc1OC`, the IC50 against Acetylcholinesterase [1] is 1.63 µM; against Acetylcholinesterase [2] it was 0.71 µM; in assay [4] it was 4.6 µM; on Butyrylcholinesterase, over 500 µM; in assay [6], 9.2 µM. The Selectivity Index in the assay filed under Homo sapiens amounted to 2. Moreover, the inhibition in assay [3] is 70.1%. In addition, in assay [5], the Activity was 1.6.
Regarding `CCN(CC)CCCOc1ccc(C(=O)/C=C/c2ccc(N(C)C)cc2)c(O)c1`, the half-maximal inhibitory concentration (IC50) on Acetylcholinesterase [1] is 1.35 µM; against Acetylcholinesterase [2], 2.25 µM; in assay [4], 4.1 µM; against Butyrylcholinesterase, over 500 µM; in assay [6], 47.1 µM. Also, the Selectivity Index in the assay listed under Homo sapiens turned out to be 11.5. The compound also yielded an inhibition in assay [3] of 64.1%. Further, the Activity in assay [5] came out at 1.2.
Consider `CCN(CCCOc1ccc(C(=O)/C=C/c2ccccc2)c(O)c1)Cc1ccccc1N(C)C`, for which the IC50 is 2 µM against Acetylcholinesterase [1]; 0.31 µM at Acetylcholinesterase [2]; 0.8 µM in assay [4]; over 500 µM at Butyrylcholinesterase; 67.8 µM in assay [6]. Further, the Selectivity Index in the assay listed under Homo sapiens was found to be 84.4. In assay [3], this compound returned an inhibition of 23%. The Activity in assay [5] came out at 1.3.
Turning to `COc1ccc(/C=C/C(=O)c2ccc(N(C)C)cc2O)cc1`, the half-maximal inhibitory concentration (IC50) is over 500 µM on Acetylcholinesterase [1]; over 500 µM on Acetylcholinesterase [2]; 13.3 µM in assay [4]; over 500 µM against Butyrylcholinesterase; 42.5 µM in assay [6]. Moreover, in the assay filed under Homo sapiens, the Selectivity Index amounted to 3.2. In assay [3], the inhibition was 36.1%. Moreover, in assay [5], the Activity worked out at 1.5.
